Hits are enriched below; roughly 2.2% of the tested compounds scored in any of these assays.
HCT116 bCat-KO: beta-catenin-lacking colon tumor cell growth suppression; HCT116 beta-catenin knockout viability, CellTiter-Glo, 60 h; stronger effect = lower value; viability, % at 10 µM; 140,000 tested, 1.5% active;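 active = viability at or under a set limit, the compound median less 4 SD, cut at about 6% in these data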;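 also: 0% = Hyamine 1622 control at 20 µM and 100% = untreated cell control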
Dynein cargo inh: blocks dynein driven cargo transport along microtubules. 220,000 tested, 0.47% active. 3617.4 mouse cells, GR-EGFP nuclear translocation imaging; test concentration mostly 20 µM; stimulated with dexamethasone, 1 µM; stronger effect = lower value. z-score, hits read low;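 active = plate z-score of nuclear minus cytoplasmic receptor signal below a set negative limit, without overly bright fluorescence or cell loss, cut at about -3.5 in these data, passing the limit was not always enough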;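 also: z-score of nuclear minus cytoplasmic ring GR-EGFP intensity difference per well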
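Medium: Induction medium lacking tetracycline, stripped serum | Probe or stimulus: 1.0 µM final dexamethasone stimulus | Schedule: 48 h induction, then 1 h compound, then 30 min agonist, 37 °C | Signal: Automated 10x imaging of fixed Hoechst-stained cells | Evaluation: Per-cell GR-EGFP intensity, nucleus versus surrounding cytoplasmic ring, well-averaged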
PTEN del growth: growth suppressors of cells with PTEN tumor suppressor deletion; viability, % at 10 µM; 140,000 tested, 1.2% active; HCT116 PTEN-null viability, CellTiter-Glo, 60 h; stronger effect = lower value; AID 827;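 active = viability at or below a set limit, 4 SD under the median of all tested compounds, cut at about 3.7% in these data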;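 also: PTEN knockout HCT116 line with beta catenin targeted HCT116 as companion control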
SDO1 yeast rescue: compounds rescuing growth of sdo1-depleted yeast, bone marrow failure model | S. cerevisiae sdo1-depleted JHY4D growth rescue, OD600 30 h; stronger effect = higher value; pdr5 snq2 efflux-pump mutant strain | AID 817 | z-score at 10 µM | 140,000 tested, 0.21% active;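 active = z-score above 3 at both the 24 hr and the 30 hr optical density reads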;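 also: z-score against mean and SD of all compound wells on the same plate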
Autophagy HCS: autophagy modulation, high-content screen | 190,000 tested, 0.98% active | calls only at 10 µM (by protocol) | MEF GFP-LC3 puncta imaging; test concentration mostly 10 µM;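 active = percentage of spot-positive cells more than 3 SD above its plate mean, without a fluorescence outlier flag or 80% toxicity; inconclusive = no clear call, values can overlap the other calls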;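 also: spot-positive cell cutoff set from DMSO-treated cells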
Starred values were filed as active, the others as inactive; ! = not confirmed by another sample.

How did CCN1CCN(c2nc(-c3ccccn3)nc3ccccc23)CC1 do in these assays?
HCT116 bCat-KO: 10.9; Dynein cargo inh: -0.305; PTEN del growth: 10.7; SDO1 yeast rescue: -0.26; Autophagy HCS: inactive

What do the screens show for `O=[N+]([O-])c1ccc(N2CCNCC2)cc1Sc1nc2ccccc2[nH]1`?
HCT116 bCat-KO: 38.4; Dynein cargo inh: -0.207; PTEN del growth: 48.6; SDO1 yeast rescue: 0.95; Autophagy HCS: inactive

How did O=C(N/N=C/C(Cl)=C\c1ccccc1)c1cnccn1 do in these assays?
HCT116 bCat-KO: 4.0*; Dynein cargo inh: -0.656; PTEN del growth: 5.7; SDO1 yeast rescue: 0.74; Autophagy HCS: inactive

Results for COC(=O)Nc1ccc(S(=O)(=O)N2CCCC(C(=O)N3CCCCCC3)C2)cc1 (centres undefined) ?
Dynein cargo inh: 0.933; Autophagy HCS: active

How did CCOc1ccc2nc(C)cc(Nc3cccc([N+](=O)[O-])c3)c2c1 do in these assays?
HCT116 bCat-KO: 1.5*; Dynein cargo inh: -0.808; PTEN del growth: 1.5*; SDO1 yeast rescue: 0.22; Autophagy HCS: active

Results for O=C(N/N=C/C(Cl)=C/c1ccccc1)c1cnccn1 ?
HCT116 bCat-KO: 6.7; Dynein cargo inh: -0.487; PTEN del growth: 10.7; SDO1 yeast rescue: -0.42; Autophagy HCS: inactive

Results for Cc1cc(NC(=O)C2CC=CCC2C(=O)O)no1 (centres undefined) ?
HCT116 bCat-KO: 96.5; Dynein cargo inh: 0.61; PTEN del growth: 90.0; SDO1 yeast rescue: 0.6; Autophagy HCS: inactive

Results for Cc1cc2occ(CC(=O)NC3=NCCS3)c2cc1C(C)C ?
HCT116 bCat-KO: 95.4; Dynein cargo inh: -0.246; PTEN del growth: 103.0; SDO1 yeast rescue: -1.34; Autophagy HCS: active

What do the screens show for `Nc1nnnn1/N=C/c1ccccc1OCc1ccc(Cl)cc1Cl`?
HCT116 bCat-KO: 45.3; Dynein cargo inh: -0.473; PTEN del growth: 52.1; SDO1 yeast rescue: -1.28; Autophagy HCS: inactive

Results for Cc1oc2c(c1C(=O)N1CCC(C)CC1)C(=O)c1ccccc1C2=O ?
HCT116 bCat-KO: 1.6*; Dynein cargo inh: -0.252; PTEN del growth: 1.5*; SDO1 yeast rescue: -1.67; Autophagy HCS: inactive

Results for O=[N+]([O-])c1cc(C(F)(F)F)ccc1Sc1nccn1Cc1ccccc1 ?
HCT116 bCat-KO: 88.8; Dynein cargo inh: 0.0285; PTEN del growth: 84.5; SDO1 yeast rescue: -1.09; Autophagy HCS: inactive

How did O=C(Nc1nc2ccccc2n1CCOc1ccccc1)c1ccco1 do in these assays?
HCT116 bCat-KO: 16.3; Dynein cargo inh: -0.27; PTEN del growth: 15.0; SDO1 yeast rescue: -1.31; Autophagy HCS: inactive

What do the screens show for `CN1/C(=C\C=C2/SC(=S)N(CC(=O)O)C2=O)C(C)(C)c2ccccc21`?
Dynein cargo inh: 0.598; Autophagy HCS: inactive

What do the screens show for `COC(=O)C1=C(Nc2ccc(C)cc2)C=C(C)C(C(=O)OC)C1c1cccc(OC)c1` (centres undefined)?
HCT116 bCat-KO: 23.1; Dynein cargo inh: -0.942; PTEN del growth: 21.9; SDO1 yeast rescue: -0.7; Autophagy HCS: inactive

What do the screens show for `COc1cccc(C2=NOC(C(=O)Nc3cccnc3)C2)c1` (centres undefined)?
HCT116 bCat-KO: 100.4; Dynein cargo inh: 0.896; PTEN del growth: 92.2; SDO1 yeast rescue: -0.11; Autophagy HCS: inactive

What do the screens show for `CCc1c(C)c(C#N)c2nc3ccccc3n2c1Cl`?
HCT116 bCat-KO: 4.0*; Dynein cargo inh: -1.13; PTEN del growth: 2.2*; SDO1 yeast rescue: -1.98; Autophagy HCS: inactive

Results for N#Cc1nc(-c2ccc(Cl)cc2)oc1NCC1CCCO1 (centres undefined) ?
Dynein cargo inh: 0.16; Autophagy HCS: inactive

What do the screens show for `C=CCOc1ccc(/C=N/NC(=O)C(C)Sc2ccccn2)cc1OC` (centres undefined)?
HCT116 bCat-KO: 99.6; Dynein cargo inh: 1.1; PTEN del growth: 97.5; SDO1 yeast rescue: 0.12; Autophagy HCS: inactive

How did N#Cc1ccccc1NC(=O)COC(=O)CSc1nc2ccccc2o1 do in these assays?
HCT116 bCat-KO: 89.4; Dynein cargo inh: -0.0885; PTEN del growth: 95.3; SDO1 yeast rescue: -0.32; Autophagy HCS: inactive

How did O=S(=O)(Nc1cccc2cccnc12)c1ccc(S(=O)(=O)N2CCCC2)cc1 do in these assays?
HCT116 bCat-KO: 8.7; Dynein cargo inh: -0.268; PTEN del growth: 3.8*; SDO1 yeast rescue: -0.49; Autophagy HCS: inactive

Results for Cc1cc(C)nc(Nc2n[nH]c(-c3ccccc3C)n2)n1 ?
Dynein cargo inh: 1.35; Autophagy HCS: active

How did COC(=O)C1=C(Nc2ccc(C)cc2)C=C(C)C(C(=O)OC)C1c1ccc(OC)cc1 (centres undefined) do in these assays?
HCT116 bCat-KO: 28.6; Dynein cargo inh: 0.143; PTEN del growth: 29.1; SDO1 yeast rescue: -0.05; Autophagy HCS: active

What do the screens show for `CC(C(=O)Nc1cccnc1)N1C(=O)C2C3C=CC(C3)C2C1=O` (centres undefined)?
HCT116 bCat-KO: 81.8; Dynein cargo inh: -0.733; PTEN del growth: 99.3; SDO1 yeast rescue: 1.75; Autophagy HCS: inactive

Results for Cc1nonc1NC(=O)OC1CCCCC1 ?
HCT116 bCat-KO: 78.5; Dynein cargo inh: 1.66; PTEN del growth: 85.7; SDO1 yeast rescue: -0.23; Autophagy HCS: inactive

Results for O=C(NC(Nc1nc2ccc([N+](=O)[O-])cc2s1)(C(F)(F)F)C(F)(F)F)c1ccccc1Cl ?
HCT116 bCat-KO: 1.7*; Dynein cargo inh: -0.504; PTEN del growth: 1.4*; SDO1 yeast rescue: -1.93; Autophagy HCS: inactive

Results for COc1ccccc1OCC(=O)N/N=C/C=C/c1ccc([N+](=O)[O-])o1 ?
HCT116 bCat-KO: 3.2*; Dynein cargo inh: -0.542; PTEN del growth: 2.6*; SDO1 yeast rescue: -0.83; Autophagy HCS: inactive

How did COc1ccccc1-c1nnc(NC(=O)c2ccc3c(c2)OCO3)s1 do in these assays?
Dynein cargo inh: -0.0833; Autophagy HCS: active

How did CCc1c(C)c(C#N)c2nc3ccccc3n2c1-n1nc(C)cc1C do in these assays?
HCT116 bCat-KO: 86.0; Dynein cargo inh: -0.416; PTEN del growth: 88.3; SDO1 yeast rescue: -0.04; Autophagy HCS: inactive

Results for C=CCN1C(=O)C2(NNc3ccccc3O2)c2ccccc21 (centres undefined) ?
HCT116 bCat-KO: 77.3; Dynein cargo inh: 0.302; PTEN del growth: 75.2; SDO1 yeast rescue: -2.68; Autophagy HCS: active

How did O=C(NNc1nc2c(F)cc(F)cc2s1)C1COc2ccccc2O1 (centres undefined) do in these assays?
Dynein cargo inh: 0.423; Autophagy HCS: inactive

Results for CCOC(=O)c1c(NC(=O)CSc2nnc(-c3ccc(OC)cc3)o2)sc2c1CCC2 ?
Dynein cargo inh: -0.188; Autophagy HCS: active

What do the screens show for `OCCN1CCN(Cc2cccc(Oc3ccc(Cl)cc3)c2)CC1`?
HCT116 bCat-KO: 50.2; Dynein cargo inh: 1.11; PTEN del growth: 66.8; SDO1 yeast rescue: -0.37; Autophagy HCS: inactive
